In ChEMBL document CHEMBL4020839, “Class I HDAC Inhibitors Display Different Antitumor Mechanism in Leukemia and Prostatic Cancer Cells Depending on Their p53 Status” (J Med Chem, 2018):
Active and inactive are the calls of the source. No cut-off for these calls is given here.

Columns and labels:
Histone deacetylase 2 [1] = molecular target: T1, Histone deacetylase 2 (Homo sapiens, UniProt Q92769); test: Inhibition of full length recombinant human C-terminal FLAG/His-tagged HDAC2 expressed in baculovirus expression system using Boc-Lys(acetyl)-AMC as substrate preincubated for 1 hr followed by substrate addition measured after 2 hrs by fluorescence assay
T1 sequence (Q92769 whole entry): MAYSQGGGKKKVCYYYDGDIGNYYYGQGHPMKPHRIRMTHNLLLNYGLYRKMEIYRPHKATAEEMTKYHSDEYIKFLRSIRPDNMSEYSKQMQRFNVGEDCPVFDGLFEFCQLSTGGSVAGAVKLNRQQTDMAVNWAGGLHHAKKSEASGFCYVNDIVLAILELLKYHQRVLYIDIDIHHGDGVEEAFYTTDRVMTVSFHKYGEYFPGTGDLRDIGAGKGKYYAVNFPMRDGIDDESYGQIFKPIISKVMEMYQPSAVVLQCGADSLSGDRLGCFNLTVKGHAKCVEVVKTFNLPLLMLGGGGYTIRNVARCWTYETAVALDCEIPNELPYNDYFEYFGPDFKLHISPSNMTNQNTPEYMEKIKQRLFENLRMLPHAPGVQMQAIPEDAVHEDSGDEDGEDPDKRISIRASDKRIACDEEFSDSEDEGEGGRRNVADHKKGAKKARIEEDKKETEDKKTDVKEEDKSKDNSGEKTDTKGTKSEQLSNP
In short: (§1)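 Recombinant HDAC incubated with serial compound dilutions at 30 °C for 1 h. Reaction run 2 h at 30 °C, stopped with developer containing trypsin and TSA. Fluorescence read after 30 min at 360/460 nm. Inhibition relative to control wells; IC50 from variable-slope fit.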

Histone deacetylase 2 [2] = molecular target: T1, Histone deacetylase 2; test: Inhibition of full length recombinant human C-terminal FLAG/His-tagged HDAC2 expressed in baculovirus expression system using Boc-Lys(acetyl)-AMC as substrate preincubated for 60 mins followed by substrate addition measured after 2 hrs by fluorescence assay
In short: (§2)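 Recombinant HDAC2 preincubated with serial compound dilutions at 30 °C for 15, 30, 60 or 90 min. Boc-Lys(acetyl)-AMC added and reaction run 2 h at 30 °C, then stopped with trypsin/TSA developer. Fluorescence read at 360/460 nm; IC50 from variable-slope fit of control-normalized inhibition.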

Histone deacetylase 2 [3] = molecular target: T1, Histone deacetylase 2; test: Inhibition of full length recombinant human C-terminal FLAG/His-tagged HDAC2 expressed in baculovirus expression system using Boc-Lys(acetyl)-AMC as substrate preincubated for 30 mins followed by substrate addition measured after 2 hrs by fluorescence assay; in short: as §2
Histone deacetylase 2 [4] = molecular target: T1, Histone deacetylase 2; test: (§3) Mixed-type inhibition of full length recombinant human C-terminal FLAG/His-tagged HDAC2 expressed in baculovirus expression system using Boc-Lys(acetyl)-AMC as substrate preincubated for 2 hrs followed by substrate addition measured after 2 hrs by Lineweaver-Burk plot analysis
In short: (§4)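 Recombinant human HDAC2 or HDAC3 incubated 2 h at 30 °C with inhibitor at several concentrations in HDAC buffer. Serially diluted Boc-Lys(acetyl)-AMC added for 2 h, then quenched with 5 mg/mL trypsin and 1 μM TSA. Fluorescence read at 360/460 nm. Vmax and Km from Michaelis–Menten fits, shown as Lineweaver–Burk plots.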

Histone deacetylase 2 [5] = molecular target: T1, Histone deacetylase 2; test: Inhibition of full length recombinant human C-terminal FLAG/His-tagged HDAC2 expressed in baculovirus expression system using Boc-Lys(acetyl)-AMC as substrate preincubated for 90 mins followed by substrate addition measured after 2 hrs by fluorescence assay; in short: as §2
Histone deacetylase 1 [6] = molecular target: T2, Histone deacetylase 1 (Homo sapiens, UniProt Q13547); test: Inhibition of full length recombinant human C-terminal FLAG/His-tagged HDAC1 expressed in baculovirus expression system using Boc-Lys(acetyl)-AMC as substrate preincubated for 15 mins followed by substrate addition measured after 2 hrs by fluorescence assay
T2 sequence (Q13547 whole entry): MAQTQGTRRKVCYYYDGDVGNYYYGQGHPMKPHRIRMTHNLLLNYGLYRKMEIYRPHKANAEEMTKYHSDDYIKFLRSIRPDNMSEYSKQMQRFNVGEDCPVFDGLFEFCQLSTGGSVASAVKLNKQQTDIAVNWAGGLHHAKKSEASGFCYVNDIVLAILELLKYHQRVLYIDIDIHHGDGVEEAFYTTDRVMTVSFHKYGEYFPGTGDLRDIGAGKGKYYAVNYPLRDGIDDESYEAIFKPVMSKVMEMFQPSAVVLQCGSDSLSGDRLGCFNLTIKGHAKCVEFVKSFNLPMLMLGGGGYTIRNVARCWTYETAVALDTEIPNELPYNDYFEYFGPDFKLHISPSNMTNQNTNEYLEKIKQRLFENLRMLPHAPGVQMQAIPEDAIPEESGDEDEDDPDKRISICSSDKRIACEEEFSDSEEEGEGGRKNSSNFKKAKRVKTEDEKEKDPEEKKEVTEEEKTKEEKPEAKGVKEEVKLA
In short: (§5)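 Recombinant HDAC1 was preincubated with serially diluted inhibitor at 30 °C for the stated time. Boc-Lys(acetyl)-AMC was then added and the reaction ran 2 h at 30 °C. It was stopped with a trypsin/trichostatin A developer, and fluorescence was read 30 min later (ex 360/em 460 nm). Inhibition was taken relative to control wells, and IC50 came from a variable-slope log(inhibitor)–normalized response fit.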

[7] = molecular target: Histone deacetylase 3/Nuclear receptor corepressor 2 (HDAC3/NCoR2) (Homo sapiens) (UniProt O15379+Q9Y618); test: as §3, with “His-tagged HDAC3/N-terminal GST-tagged NCOR2 co-expressed” for “FLAG/His-tagged HDAC2 expressed”; in short: as §4
Histone deacetylase 1 [8] = molecular target: T2, Histone deacetylase 1; test: Inhibition of full length recombinant human C-terminal FLAG/His-tagged HDAC1 expressed in baculovirus expression system using Boc-Lys(acetyl)-AMC as substrate preincubated for 90 mins followed by substrate addition measured after 2 hrs by fluorescence assay; in short: as §5
Histone deacetylase 1 [9] = molecular target: T2, Histone deacetylase 1; test: Inhibition of full length recombinant human C-terminal FLAG/His-tagged HDAC1 expressed in baculovirus expression system using Boc-Lys(acetyl)-AMC as substrate preincubated for 1 hr followed by substrate addition measured after 2 hrs by fluorescence assay; in short: as §1
Histone deacetylase 1 [10] = molecular target: T2, Histone deacetylase 1; test: Inhibition of full length recombinant human C-terminal FLAG/His-tagged HDAC1 expressed in baculovirus expression system using Boc-Lys(acetyl)-AMC as substrate preincubated for 60 mins followed by substrate addition measured after 2 hrs by fluorescence assay; in short: as §5
Histone deacetylase 2 [11] = molecular target: T1, Histone deacetylase 2; test: Inhibition of full length recombinant human C-terminal FLAG/His-tagged HDAC2 expressed in baculovirus expression system using Boc-Lys(acetyl)-AMC as substrate preincubated for 15 mins followed by substrate addition measured after 2 hrs by fluorescence assay; in short: as §2
[12] = molecular target: T3, Protein deacetylase HDAC6 (Homo sapiens, UniProt Q9UBN7); test: Inhibition of HDAC6 (unknown origin) using Boc-Lys(acetyl)-AMC as substrate preincubated for 1 hr followed by substrate addition measured after 2 hrs by fluorescence assay; in short: as §1
T3 sequence (Q9UBN7 whole entry): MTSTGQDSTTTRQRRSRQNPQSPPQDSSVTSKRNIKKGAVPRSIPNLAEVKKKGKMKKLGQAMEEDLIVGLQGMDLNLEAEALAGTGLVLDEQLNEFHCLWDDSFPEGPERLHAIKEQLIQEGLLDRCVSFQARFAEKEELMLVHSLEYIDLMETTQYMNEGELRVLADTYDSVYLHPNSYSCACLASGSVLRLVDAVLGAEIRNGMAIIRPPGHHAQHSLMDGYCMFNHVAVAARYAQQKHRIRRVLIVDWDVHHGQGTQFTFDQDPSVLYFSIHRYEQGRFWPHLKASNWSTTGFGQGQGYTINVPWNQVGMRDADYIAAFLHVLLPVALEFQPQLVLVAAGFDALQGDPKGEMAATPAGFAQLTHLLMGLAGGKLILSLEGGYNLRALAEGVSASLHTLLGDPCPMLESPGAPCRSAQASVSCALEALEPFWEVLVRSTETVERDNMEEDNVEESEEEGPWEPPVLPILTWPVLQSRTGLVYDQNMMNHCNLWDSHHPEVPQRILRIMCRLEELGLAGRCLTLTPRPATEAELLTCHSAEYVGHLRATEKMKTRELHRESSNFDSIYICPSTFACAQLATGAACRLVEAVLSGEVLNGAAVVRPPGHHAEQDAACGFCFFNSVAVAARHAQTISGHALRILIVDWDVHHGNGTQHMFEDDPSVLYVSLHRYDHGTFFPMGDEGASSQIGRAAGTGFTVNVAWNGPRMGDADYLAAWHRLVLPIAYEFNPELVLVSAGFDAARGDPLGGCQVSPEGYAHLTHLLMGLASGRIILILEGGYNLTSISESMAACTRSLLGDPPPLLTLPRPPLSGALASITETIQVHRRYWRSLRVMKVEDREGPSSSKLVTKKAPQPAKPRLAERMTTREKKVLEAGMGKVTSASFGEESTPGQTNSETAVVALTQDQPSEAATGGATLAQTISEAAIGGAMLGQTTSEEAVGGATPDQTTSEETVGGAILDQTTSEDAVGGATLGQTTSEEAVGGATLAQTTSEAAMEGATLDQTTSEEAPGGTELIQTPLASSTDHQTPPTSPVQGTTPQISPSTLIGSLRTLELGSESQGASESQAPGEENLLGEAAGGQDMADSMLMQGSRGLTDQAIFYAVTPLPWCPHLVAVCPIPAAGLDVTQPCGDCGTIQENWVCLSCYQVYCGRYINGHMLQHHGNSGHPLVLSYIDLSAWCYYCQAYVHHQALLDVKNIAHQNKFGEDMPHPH

[13] = molecular target: T4, Histone deacetylase 3/Nuclear receptor corepressor 2 (HDAC3/NCoR2) (Homo sapiens, UniProt O15379); test: Inhibition of full length recombinant human C-terminal His-tagged HDAC3/N-terminal GST-tagged NCOR2 co-expressed in baculovirus expression system using Boc-Lys(acetyl)-AMC as substrate preincubated for 1 hr followed by substrate addition measured after 2 hrs by fluorescence assay; in short: as §1
T4 sequence (O15379 whole entry): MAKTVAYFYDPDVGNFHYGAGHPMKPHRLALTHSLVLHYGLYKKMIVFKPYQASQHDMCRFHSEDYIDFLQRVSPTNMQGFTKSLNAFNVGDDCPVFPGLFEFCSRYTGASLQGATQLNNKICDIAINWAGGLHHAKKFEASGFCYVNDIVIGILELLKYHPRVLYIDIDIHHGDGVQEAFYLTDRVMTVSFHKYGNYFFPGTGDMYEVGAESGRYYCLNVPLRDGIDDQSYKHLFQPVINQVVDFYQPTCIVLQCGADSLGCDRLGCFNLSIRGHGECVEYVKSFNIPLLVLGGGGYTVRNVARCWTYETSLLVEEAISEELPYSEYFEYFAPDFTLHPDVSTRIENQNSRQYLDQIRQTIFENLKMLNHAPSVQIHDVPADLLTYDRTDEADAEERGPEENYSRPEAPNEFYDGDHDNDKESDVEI
T4 sequence (Q9Y618 whole entry, further chain): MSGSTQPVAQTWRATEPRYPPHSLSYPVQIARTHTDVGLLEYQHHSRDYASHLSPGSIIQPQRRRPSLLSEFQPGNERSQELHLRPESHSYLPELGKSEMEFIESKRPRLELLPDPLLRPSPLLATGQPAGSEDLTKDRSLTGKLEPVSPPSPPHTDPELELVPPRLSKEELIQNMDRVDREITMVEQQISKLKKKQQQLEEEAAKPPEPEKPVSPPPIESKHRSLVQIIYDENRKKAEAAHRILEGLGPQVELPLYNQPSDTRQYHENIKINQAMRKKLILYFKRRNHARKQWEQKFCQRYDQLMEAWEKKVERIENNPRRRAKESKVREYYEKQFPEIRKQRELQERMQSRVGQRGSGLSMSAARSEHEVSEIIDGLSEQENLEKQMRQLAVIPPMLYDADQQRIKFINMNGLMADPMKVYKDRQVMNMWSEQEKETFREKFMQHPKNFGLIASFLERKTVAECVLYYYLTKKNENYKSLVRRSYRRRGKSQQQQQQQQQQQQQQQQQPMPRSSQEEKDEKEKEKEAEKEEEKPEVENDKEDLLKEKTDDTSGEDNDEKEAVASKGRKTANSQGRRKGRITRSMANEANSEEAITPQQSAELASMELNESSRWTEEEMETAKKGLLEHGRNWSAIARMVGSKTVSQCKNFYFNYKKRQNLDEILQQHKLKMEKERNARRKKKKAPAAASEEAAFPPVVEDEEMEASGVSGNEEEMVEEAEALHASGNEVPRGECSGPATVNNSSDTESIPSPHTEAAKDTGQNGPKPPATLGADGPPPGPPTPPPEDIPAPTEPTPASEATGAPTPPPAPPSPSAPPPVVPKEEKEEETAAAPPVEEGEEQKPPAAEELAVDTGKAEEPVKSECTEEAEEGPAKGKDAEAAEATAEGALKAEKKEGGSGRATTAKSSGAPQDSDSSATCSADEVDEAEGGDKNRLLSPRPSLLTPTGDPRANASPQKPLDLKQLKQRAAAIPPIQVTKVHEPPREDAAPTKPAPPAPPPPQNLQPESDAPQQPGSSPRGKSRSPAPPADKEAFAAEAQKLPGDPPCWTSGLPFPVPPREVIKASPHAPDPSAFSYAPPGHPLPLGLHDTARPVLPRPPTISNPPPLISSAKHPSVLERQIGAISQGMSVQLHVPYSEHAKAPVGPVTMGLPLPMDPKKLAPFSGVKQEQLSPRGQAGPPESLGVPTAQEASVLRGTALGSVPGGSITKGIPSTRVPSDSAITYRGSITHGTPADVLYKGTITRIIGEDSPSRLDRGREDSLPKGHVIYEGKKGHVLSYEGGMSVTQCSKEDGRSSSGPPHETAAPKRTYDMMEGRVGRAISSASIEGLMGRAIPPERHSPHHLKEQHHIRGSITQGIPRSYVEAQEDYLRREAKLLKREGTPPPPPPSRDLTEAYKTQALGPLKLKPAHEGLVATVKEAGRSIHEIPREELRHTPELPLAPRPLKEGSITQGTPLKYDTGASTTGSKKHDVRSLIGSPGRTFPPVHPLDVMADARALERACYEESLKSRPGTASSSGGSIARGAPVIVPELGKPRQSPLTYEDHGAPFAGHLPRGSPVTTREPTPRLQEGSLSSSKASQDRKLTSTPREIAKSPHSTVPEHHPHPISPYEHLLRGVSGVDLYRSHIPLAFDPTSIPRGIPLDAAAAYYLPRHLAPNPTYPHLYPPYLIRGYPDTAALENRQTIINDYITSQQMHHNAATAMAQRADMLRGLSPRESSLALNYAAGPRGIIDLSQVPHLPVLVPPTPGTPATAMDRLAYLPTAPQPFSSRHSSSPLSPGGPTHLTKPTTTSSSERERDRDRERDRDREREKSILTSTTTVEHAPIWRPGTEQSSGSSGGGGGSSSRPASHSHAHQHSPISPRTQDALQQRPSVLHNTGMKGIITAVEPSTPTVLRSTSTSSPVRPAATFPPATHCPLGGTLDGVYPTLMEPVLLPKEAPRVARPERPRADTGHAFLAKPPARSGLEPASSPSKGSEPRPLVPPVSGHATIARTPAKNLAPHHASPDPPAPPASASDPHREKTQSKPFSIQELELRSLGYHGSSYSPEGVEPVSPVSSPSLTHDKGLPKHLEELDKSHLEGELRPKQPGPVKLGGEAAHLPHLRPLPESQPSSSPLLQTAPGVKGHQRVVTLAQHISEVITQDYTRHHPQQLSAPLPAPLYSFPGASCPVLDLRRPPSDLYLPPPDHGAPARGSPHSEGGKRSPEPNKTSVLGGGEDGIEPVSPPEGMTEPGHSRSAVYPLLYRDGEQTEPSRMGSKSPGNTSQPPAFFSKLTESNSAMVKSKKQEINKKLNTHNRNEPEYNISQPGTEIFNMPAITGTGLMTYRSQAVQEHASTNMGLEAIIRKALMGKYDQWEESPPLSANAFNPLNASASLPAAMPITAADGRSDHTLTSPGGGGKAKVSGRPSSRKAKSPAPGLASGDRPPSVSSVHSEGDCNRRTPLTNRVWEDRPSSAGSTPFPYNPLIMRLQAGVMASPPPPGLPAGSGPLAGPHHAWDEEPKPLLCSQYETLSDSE

MV4-11 [14] = test: Antiproliferative activity against human MV4-11 cells after 48 hrs by CellTiter-Blue assay; assay type: functional, cell-based; details: MV4-11, 48 h
Histone deacetylase 1 [15] = molecular target: T2, Histone deacetylase 1; test: Inhibition of full length recombinant human C-terminal FLAG/His-tagged HDAC1 expressed in baculovirus expression system using Boc-Lys(acetyl)-AMC as substrate preincubated for 30 mins followed by substrate addition measured after 2 hrs by fluorescence assay
[16] = molecular target: T4, Histone deacetylase 3/Nuclear receptor corepressor 2 (HDAC3/NCoR2); test: Inhibition of full length recombinant human C-terminal His-tagged HDAC3/N-terminal GST-tagged NCOR2 co-expressed in baculovirus expression system using Boc-Lys(acetyl)-AMC as substrate preincubated for 60 mins followed by substrate addition measured after 2 hrs by fluorescence assay
[17] = molecular target: T4, Histone deacetylase 3/Nuclear receptor corepressor 2 (HDAC3/NCoR2); test: Inhibition of full length recombinant human C-terminal His-tagged HDAC3/N-terminal GST-tagged NCOR2 co-expressed in baculovirus expression system using Boc-Lys(acetyl)-AMC as substrate preincubated for 90 mins followed by substrate addition measured after 2 hrs by fluorescence assay
[18] = molecular target: T4, Histone deacetylase 3/Nuclear receptor corepressor 2 (HDAC3/NCoR2); test: Inhibition of full length recombinant human C-terminal His-tagged HDAC3/N-terminal GST-tagged NCOR2 co-expressed in baculovirus expression system using Boc-Lys(acetyl)-AMC as substrate preincubated for 15 mins followed by substrate addition measured after 2 hrs by fluorescence assay
[19] = molecular target: T4, Histone deacetylase 3/Nuclear receptor corepressor 2 (HDAC3/NCoR2); test: Inhibition of full length recombinant human C-terminal His-tagged HDAC3/N-terminal GST-tagged NCOR2 co-expressed in baculovirus expression system using Boc-Lys(acetyl)-AMC as substrate preincubated for 30 mins followed by substrate addition measured after 2 hrs by fluorescence assay
MV4-11 [20] = test: Downregulation of HDAC6 protein expression in human MV4-11 cells at 5 uM after 24 hrs by Western blot analysis; assay type: functional, cell-based
In short: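 MV4-11 cells treated 24 h at 0.25, 0.5, 1 and 2 μM, with 5 μM SAHA as reference. RIPA lysates normalized by BCA, run on 4–12% Bis-Tris gels, probed with primary antibodies at 1/1000 overnight at 4 °C. HDAC6 and acetylated histones/tubulin detected; actin as loading control. Representative of n = 2.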

IC50 (Histone deacetylase 2 [1]) | IC50 (Histone deacetylase 1 [9]) | IC50 [12] | IC50 [13] | SMILES | also measured
0.287 µM | 0.0633 µM | > 100 µM |  | CCCNNC(=O)c1ccc(CNC(=O)[C@H](Cc2c[nH]c3ccccc23)NC(=O)c2ccc(OC)cc2)cc1 | IC50 (Histone deacetylase 2 [2]): 0.26 µM; IC50 (Histone deacetylase 2 [3]): 0.367 µM; inhibition (Histone deacetylase 2 [4]): Active; IC50 (Histone deacetylase 2 [5]): 0.194 µM; IC50 (Histone deacetylase 1 [6]): 0.0912 µM; inhibition [7]: Active; IC50 (Histone deacetylase 1 [8]): 0.0329 µM; IC50 (Histone deacetylase 1 [10]): 0.0501 µM; IC50 (Histone deacetylase 2 [11]): 0.424 µM
0.0888 µM | 0.0955 µM | 0.393 µM | 0.0349 µM | CCNNC(=O)c1ccc(CNC(=O)[C@H](Cc2c[nH]c3ccccc23)NC(=O)c2ccc(OC)cc2)cc1 | 
0.283 µM | 0.0289 µM | > 100 µM | 0.00282 µM | CCCNNC(=O)/C=C/c1ccc(OC[C@H](Cc2c[nH]c3ccccc23)NC(=O)c2ccc(OC)cc2)cc1 | EC50 (MV4-11 [14]): 0.243 µM
0.209 µM | 0.0802 µM | > 100 µM | 0.0124 µM | CCCNNC(=O)CCCCCNC(=O)[C@H](Cc1c[nH]c2ccccc12)NC(=O)c1ccc(OC)cc1 | 
0.332 µM | 0.0298 µM | > 100 µM | 0.0109 µM | CCCCCNNC(=O)c1ccc(CNC(=O)[C@H](Cc2c[nH]c3ccccc23)NC(=O)c2ccc(OC)cc2)cc1 | 
0.193 µM | 0.0537 µM | > 100 µM | 0.0165 µM | CCCCNNC(=O)c1ccc(CNC(=O)[C@H](Cc2c[nH]c3ccccc23)NC(=O)c2ccc(OC)cc2)cc1 | 

The next lines start with the compound.

SMILES | IC50 (Histone deacetylase 2 [1]) | IC50 (Histone deacetylase 1 [9]) | IC50 [12] | IC50 [13] | also measured
COc1ccc(C(=O)N[C@@H](Cc2c[nH]c3ccccc23)C(=O)NCc2ccc(C(=O)NNc3ccccc3)cc2)cc1 | > 5 µM | > 5 µM | > 100 µM | > 5 µM | EC50 (MV4-11 [14]): > 20 µM
COc1ccc(C(=O)N[C@@H](Cc2c[nH]c3ccccc23)C(=O)NCc2ccc(C(=O)NNC3CCCC3)cc2)cc1 | > 5 µM | > 5 µM | > 100 µM | > 5 µM | EC50 (MV4-11 [14]): > 20 µM
CCCNNC(=O)CCCCCCNC(=O)[C@H](Cc1c[nH]c2ccccc12)NC(=O)c1ccc(OC)cc1 | 0.191 µM | 0.0916 µM | > 100 µM | 0.0052 µM | 
COc1ccc(C(=O)N[C@@H](Cc2c[nH]c3ccccc23)C(=O)NCc2ccc(C(=O)Nc3ccccc3N)cc2)cc1 |  |  | > 100 µM |  | IC50 (Histone deacetylase 1 [15]): 0.0649 µM; IC50 (Histone deacetylase 2 [2]): 0.169 µM; IC50 [16]: 0.184 µM; IC50 [17]: 0.135 µM; IC50 (Histone deacetylase 2 [3]): 0.252 µM; inhibition (Histone deacetylase 2 [4]): Active; IC50 (Histone deacetylase 2 [5]): 0.121 µM; IC50 (Histone deacetylase 1 [6]): 0.0999 µM; inhibition [7]: Active; IC50 (Histone deacetylase 1 [8]): 0.0345 µM; IC50 [18]: 0.939 µM; IC50 (Histone deacetylase 1 [10]): 0.0498 µM; IC50 (Histone deacetylase 2 [11]): 0.348 µM; IC50 [19]: 0.433 µM
O=C(CCCCCCC(=O)Nc1ccccc1)NO |  |  |  |  | Activity (MV4-11 [20]): Active
CCCNNC(=O)CCCCCCCNC(=O)[C@H](Cc1c[nH]c2ccccc12)NC(=O)c1ccc(OC)cc1 | 0.199 µM | 0.0528 µM | > 100 µM | 0.0121 µM | 
